In brackets after ≈: the same amount, converted by molar mass.
How the values were obtained:
[1] = Protein binding in cynomolgus monkey plasma; type: ADME, cell-free, Macaca fascicularis; conditions: read-out: PPB (converted)
[2] = Oral bioavailability in cynomolgus monkey at 5 mg/kg; type: ADME, organism-based, Macaca fascicularis; conditions: in vivo
Summary of the method: (§1)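 Single IV (about 1 mg/kg) and oral (about 5 mg/kg) doses in rat, cynomolgus monkey and dog; CL, t1/2, Vss, Cmax, tmax, AUC and oral bioavailability F derived from plasma concentration-time data.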

[3] = Dissociation constant, pKa of the compound; type: physicochemical
[4] = Drug metabolism in dog liver microsomes assessed as CYP-mediated metabolism by measuring compound half life; type: ADME, Canis lupus familiaris
Summary of the method: (§2)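 Microsomal stability with NADPH (CYP-dependent) in rat, cynomolgus, dog and human microsomes; half-life in min.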

[5] = Protein binding in rat plasma; type: ADME, cell-free; conditions: read-out: PPB (converted)
Salmonella typhimurium [6] = test: Genotoxicity in Salmonella typhimurium TA100 at =<5000 ug/plate in absence of metabolic activators by Ames test; type: toxicity, organism-based; conditions: salmonella enterica subsp. enterica serovar typhimurium
Summary of the method: (§3)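 Bacterial reverse mutation (Ames) test, Salmonella typhimurium TA98 and TA100, up to 5000 µg/plate, with and without metabolic activation.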

[7] = AUC in Beagle dog at 5.2 mg/kg, po; type: ADME, organism-based, Canis lupus familiaris; conditions: in vivo; summary of the method: as §1
[8] = Ssolubility of the compound at pH 7.3; type: physicochemical; conditions: buffer
[9] = AUC in Sprague-Dawley rat at 4.4 mg/kg, po; type: ADME, organism-based; conditions: in vivo; summary of the method: as §1
Cytochrome P450 2C9 = Cytochrome P450 2C9 (Homo sapiens, UniProt P11712); test: Inhibition of human CYP2C9; type: ADME
[10] = Oral bioavailability in Sprague-Dawley rat at 4.4 mg/kg; type: ADME, organism-based; conditions: in vivo; summary of the method: as §1
Homo sapiens [11] = test: Toxicity in normal healthy human at 200 to 1200 mg, po, administered as single dose; type: organism-based; conditions: in vivo
Summary of the method: (§4)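 Human subjects received single oral doses of 200, 600, 800 or 1200 mg and were monitored for clinically significant adverse events.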

[12] = Tmax in cynomolgus monkey at 5 mg/kg, po; type: ADME, organism-based, Macaca fascicularis; conditions: in vivo
[13] = Drug uptake in normal healthy human at 600 mg, po qd after 24 hrs; type: ADME, organism-based; conditions: in vivo, read-out: Drug uptake
Summary of the method: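 Healthy volunteers given 600 mg orally once daily; mean plasma concentration measured 24 h post-dose (C24h).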

[14] = target: T1, Nuclear receptor subfamily 1 group I member 2 (Homo sapiens, UniProt O75469); test: Transactivation of human PXR; type: ADME
T1 sequence (O75469 whole entry): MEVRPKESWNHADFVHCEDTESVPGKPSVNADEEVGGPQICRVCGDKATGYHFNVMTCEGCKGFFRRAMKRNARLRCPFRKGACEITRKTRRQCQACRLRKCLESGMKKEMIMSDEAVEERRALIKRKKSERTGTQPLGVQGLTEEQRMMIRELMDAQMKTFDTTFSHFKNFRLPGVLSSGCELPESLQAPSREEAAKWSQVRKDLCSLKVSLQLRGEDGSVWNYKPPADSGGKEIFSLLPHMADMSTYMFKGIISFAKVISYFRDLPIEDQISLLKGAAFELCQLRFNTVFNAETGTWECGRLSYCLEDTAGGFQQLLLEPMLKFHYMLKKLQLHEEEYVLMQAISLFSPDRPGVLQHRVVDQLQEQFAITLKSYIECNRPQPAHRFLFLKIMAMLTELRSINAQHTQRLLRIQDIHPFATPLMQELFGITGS
Summary of the method: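 Human PXR transactivation assay, with potency reported as EC20A and EC60A values.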

Cytochrome P450 3A4 = Cytochrome P450 3A4 (Homo sapiens, UniProt P08684); test: Inhibition of human CYP3A4; type: ADME
[15] = Clearance in cynomolgus monkey at 1 mg/kg, iv; type: ADME, organism-based, Macaca fascicularis; conditions: in vivo; summary of the method: as §1
[16] = Half-life in Sprague-Dawley rat at 0.87 mg/kg, iv; type: ADME, organism-based; conditions: in vivo; summary of the method: as §1
Salmonella typhimurium [17] = test: Genotoxicity in Salmonella typhimurium TA98 at =<5000 ug/plate in presence of metabolic activators by Ames test; type: toxicity, organism-based; conditions: salmonella enterica subsp. enterica serovar typhimurium; summary of the method: as §3
Salmonella typhimurium [18] = test: Genotoxicity in Salmonella typhimurium TA100 at =<5000 ug/plate in presence of metabolic activators by Ames test; type: toxicity, organism-based; conditions: salmonella enterica subsp. enterica serovar typhimurium; summary of the method: as §3
[19] = Drug metabolism in cynomolgus monkey liver microsomes assessed as CYP-mediated metabolism by measuring compound half life; type: ADME, Macaca fascicularis; summary of the method: as §2
Homo sapiens [20] = test: Toxicity in normal healthy human assessed as occurence of adverse events at 200 to 1200 mg, po, administered as single dose; type: organism-based; conditions: in vivo; summary of the method: as §4
[21] = Tmax in Beagle dog at 5.2 mg/kg, po; type: ADME, organism-based, Canis lupus familiaris; conditions: in vivo
[22] = Cmax in Beagle dog at 5.2 mg/kg, po; type: ADME, organism-based, Canis lupus familiaris; design: dose 5.2 mg/kg, route oral; conditions: in vivo; summary of the method: as §1
Cytochrome P450 2C19 = Cytochrome P450 2C19 (Homo sapiens, UniProt P33261); test: Inhibition of human CYP2C19; type: ADME
[23] = Protein binding in dog plasma; type: ADME, cell-free, Canis lupus familiaris; conditions: read-out: PPB (converted)
[24] = Half-life in Beagle dog at 1 mg/kg, iv; type: ADME, organism-based, Canis lupus familiaris; conditions: in vivo; summary of the method: as §1
[25] = Clearance in Sprague-Dawley rat at 0.87 mg/kg, iv; type: ADME, organism-based; conditions: in vivo; summary of the method: as §1

Cytochrome P450 2C9, sequence (P11712 whole entry): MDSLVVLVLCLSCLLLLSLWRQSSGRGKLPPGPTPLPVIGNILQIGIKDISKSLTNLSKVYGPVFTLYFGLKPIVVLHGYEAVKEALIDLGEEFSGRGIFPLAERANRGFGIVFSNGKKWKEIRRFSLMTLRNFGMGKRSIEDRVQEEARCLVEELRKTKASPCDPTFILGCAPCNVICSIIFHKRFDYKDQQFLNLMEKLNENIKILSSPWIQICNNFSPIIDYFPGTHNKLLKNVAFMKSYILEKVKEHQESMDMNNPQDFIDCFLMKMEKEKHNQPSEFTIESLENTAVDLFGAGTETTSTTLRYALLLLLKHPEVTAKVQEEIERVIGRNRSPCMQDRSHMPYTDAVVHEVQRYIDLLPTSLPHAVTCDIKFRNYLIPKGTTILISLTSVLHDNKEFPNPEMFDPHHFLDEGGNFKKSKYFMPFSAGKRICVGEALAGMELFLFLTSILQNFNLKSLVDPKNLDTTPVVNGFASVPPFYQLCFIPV
Cytochrome P450 3A4, sequence (P08684 whole entry): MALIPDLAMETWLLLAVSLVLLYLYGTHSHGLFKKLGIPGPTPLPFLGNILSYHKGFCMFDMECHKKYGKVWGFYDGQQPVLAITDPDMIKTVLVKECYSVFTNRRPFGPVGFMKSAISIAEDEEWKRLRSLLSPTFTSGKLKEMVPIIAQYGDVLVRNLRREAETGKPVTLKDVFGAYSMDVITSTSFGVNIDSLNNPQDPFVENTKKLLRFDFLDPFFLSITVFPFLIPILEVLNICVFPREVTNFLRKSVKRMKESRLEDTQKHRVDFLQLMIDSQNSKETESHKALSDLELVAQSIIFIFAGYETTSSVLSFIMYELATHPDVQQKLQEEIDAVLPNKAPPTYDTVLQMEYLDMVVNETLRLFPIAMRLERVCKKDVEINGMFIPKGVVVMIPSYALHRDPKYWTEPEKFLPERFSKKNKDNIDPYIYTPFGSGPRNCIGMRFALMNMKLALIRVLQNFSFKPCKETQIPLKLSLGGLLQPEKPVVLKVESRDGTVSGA
Cytochrome P450 2C19, sequence (P33261 whole entry): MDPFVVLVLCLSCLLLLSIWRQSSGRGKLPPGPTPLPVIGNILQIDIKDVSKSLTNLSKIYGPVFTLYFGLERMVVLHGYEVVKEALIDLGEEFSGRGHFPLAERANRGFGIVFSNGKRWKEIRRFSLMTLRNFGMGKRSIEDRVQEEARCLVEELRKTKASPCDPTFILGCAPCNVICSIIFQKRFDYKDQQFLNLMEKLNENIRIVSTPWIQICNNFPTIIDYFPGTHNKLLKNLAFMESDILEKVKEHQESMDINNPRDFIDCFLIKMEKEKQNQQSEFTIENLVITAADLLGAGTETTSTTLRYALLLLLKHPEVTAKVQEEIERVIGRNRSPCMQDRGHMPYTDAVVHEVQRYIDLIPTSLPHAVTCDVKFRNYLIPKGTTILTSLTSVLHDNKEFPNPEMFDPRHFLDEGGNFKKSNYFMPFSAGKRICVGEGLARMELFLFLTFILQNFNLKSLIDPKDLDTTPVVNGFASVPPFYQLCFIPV

SMILES: CC1(C)OCCn2c1nc(C(=O)NCc1ccc(F)cc1)c(O)c2=O
- fraction unbound [1]: 0.041
- bioavailability [2]: 56%
- pKa [3]: 6.6
- half-life [4]: 1.78 h
- fraction unbound [5]: 0.063
- Activity (Salmonella typhimurium [6]): Non-Toxic
- AUC [7]: 162 µM·h
- solubility [8]: 63 µg/mL (≈ 181 µM)
- AUC [9]: 19.1 µM·h
- IC50 (Cytochrome P450 2C9): > 40 µM
- bioavailability [10]: 86%
- Activity (Homo sapiens [11]): Non-Toxic
- Tmax [12]: 0.25 h
- concentration at 24 h [13]: 340 ng/mL
- EC50 [14]: > 50 µM
- EC20 ([14]; human): > 50 µM
- EC60 ([14]; human): > 50 µM
- IC50 (Cytochrome P450 3A4): > 40 µM
- clearance [15]: 6.8 mL/min/kg
- half-life [16]: 4 h
- Activity (Salmonella typhimurium [17]): Non-Toxic
- Activity (Salmonella typhimurium [18]): Non-Toxic
- half-life [19]: 1.6 h
- Activity (Homo sapiens [20]): Non-Toxic
- Tmax [21]: 0.25 h
- Cmax [22]: 72.8 µM
- IC50 (Cytochrome P450 2C19): > 40 µM
- fraction unbound [23]: 0.015
- half-life [24]: 6 h
- clearance [25]: 9.7 mL/min/kg

Reference: ChEMBL document CHEMBL4118197, “The discovery and preclinical evaluation of BMS-707035, a potent HIV-1 integrase strand transfer inhibitor” (Bioorg Med Chem Lett, 2018)
